Assay results as given in ChEMBL document CHEMBL4330057, “Second generation of diazachrysenes: Protection of Ebola virus infected mice and mechanism of action” (Eur J Med Chem, 2019).
Calls of active or inactive are those of the source. No cut-off for these calls is given here.

Columns and labels:
Ebolavirus [1] = experiment: Antiviral activity against Ebolavirus H. sapiens-wt/1995/Kikwit-9510621 infected in human HeLa cells assessed as inhibition of viral infection pretreated for 2 hrs followed by viral infection and measured after 48 hrs by EboV GP immunostaining based high content imaging analysis; assay type: functional, organism-based; conditions: Orthoebolavirus, H. sapiens-wt/1995/Kikwit-9510621, HeLa; for EC50: read-out: EC50
[2] = Cytotoxicity against human HeLa cells after 2 hrs by high content imaging analysis; assay type: cell-based
[3] = Cytotoxicity against HFF after 2 hrs by high content imaging analysis; assay type: cell-based; conditions: human, HFF cells
[4] = Selectivity index, ratio of CC50 for human HeLa cells to EC50 for Ebolavirus H. sapiens-wt/1995/Kikwit-9510621 infected in human HeLa cells; assay type: toxicity, cell-based; conditions: read-out: Ratio CC50/EC50
Albumin = Albumin (Homo sapiens, UniProt P02768); experiment: Binding affinity to human serum albumin at compound to protein molar ratio of 1:20 after 10 mins by fluorescence spectral analysis; assay type: ADME; conditions: isolated protein
Chain of Albumin (P02768 whole entry): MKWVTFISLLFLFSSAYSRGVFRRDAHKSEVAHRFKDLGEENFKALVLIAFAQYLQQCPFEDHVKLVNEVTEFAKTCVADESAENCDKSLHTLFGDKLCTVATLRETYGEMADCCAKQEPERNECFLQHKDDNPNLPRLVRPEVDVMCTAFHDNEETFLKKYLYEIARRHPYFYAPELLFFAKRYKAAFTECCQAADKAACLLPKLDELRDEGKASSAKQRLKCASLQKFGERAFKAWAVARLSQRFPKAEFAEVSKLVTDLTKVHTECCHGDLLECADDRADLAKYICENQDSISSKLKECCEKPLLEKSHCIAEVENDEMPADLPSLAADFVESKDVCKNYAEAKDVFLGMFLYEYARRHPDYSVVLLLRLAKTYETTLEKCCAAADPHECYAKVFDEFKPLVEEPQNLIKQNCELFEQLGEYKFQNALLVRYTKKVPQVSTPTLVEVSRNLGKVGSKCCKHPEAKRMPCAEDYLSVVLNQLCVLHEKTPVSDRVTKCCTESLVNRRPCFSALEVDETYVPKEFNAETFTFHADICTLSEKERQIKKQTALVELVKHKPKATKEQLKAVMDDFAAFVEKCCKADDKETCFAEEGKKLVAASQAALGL
Outline: (§1)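 Protein fluorescence spectra recorded while compound was added in increasing amounts. Stern-Volmer binding constant (KSV) derived from the fluorescence change.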

[5] = Binding affinity to AGP (unknown origin) at compound to protein molar ratio of 1:20 after 10 mins by fluorescence spectral analysis; assay type: ADME; conditions: human, isolated protein; outline: as §1
[6] = Toxicity in 6 hrs post fertilized zebrafish embryo assessed as mortality up to 120 hrs post fertilization; design: species or system Danio rerio; conditions: in vivo
[7] = Toxicity in 6 hrs post fertilized zebrafish embryo assessed as lethal effect on somite formation up to 50 uM up to 120 hrs post fertilization by inverted microscopic method; design: species or system Danio rerio; conditions: in vivo
[8] = Toxicity in 6 hrs post fertilized zebrafish embryo assessed as lethal effect on heart beat up to 50 uM up to 120 hrs post fertilization by inverted microscopic method; assay type: tissue-based, Danio rerio; conditions: in vivo
[9] = Toxicity in 6 hrs post fertilized zebrafish embryo assessed as teratogenic effect by measuring malformation of head up to 50 uM up to 120 hrs post fertilization by inverted microscopic method; assay type: tissue-based, Danio rerio; conditions: in vivo
[10] = Toxicity in 6 hrs post fertilized zebrafish embryo assessed as teratogenic effect by measuring malformation of sacculi/otoliths up to 50 uM up to 120 hrs post fertilization by inverted microscopic method; design: species or system Danio rerio; conditions: in vivo
[11] = Toxicity in 6 hrs post fertilized zebrafish embryo assessed as teratogenic effect by measuring malformation of tail up to 50 uM up to 120 hrs post fertilization by inverted microscopic method; assay type: tissue-based, Danio rerio; conditions: in vivo
[12] = Toxicity in 6 hrs post fertilized zebrafish embryo assessed as teratogenic effect by measuring scoliosis up to 50 uM up to 120 hrs post fertilization by inverted microscopic method; design: species or system Danio rerio; conditions: in vivo
[13] = Toxicity in 6 hrs post fertilized zebrafish embryo assessed as teratogenic effect by measuring effect on heart beat frequency up to 50 uM up to 120 hrs post fertilization by inverted microscopic method; design: species or system Danio rerio; conditions: in vivo
[14] = Toxicity in 6 hrs post fertilized zebrafish embryo assessed as teratogenic effect by measuring effect on blood circulation up to 50 uM up to 120 hrs post fertilization by inverted microscopic method; design: species or system Danio rerio; conditions: in vivo
[15] = Toxicity in 6 hrs post fertilized zebrafish embryo assessed as teratogenic effect by measuring pericardial edema up to 50 uM up to 120 hrs post fertilization by inverted microscopic method; design: species or system Danio rerio; conditions: in vivo
[16] = Toxicity in 6 hrs post fertilized zebrafish embryo assessed as teratogenic effect by measuring yolk absorption up to 50 uM up to 120 hrs post fertilization by inverted microscopic method; design: species or system Danio rerio; conditions: in vivo
[17] = Toxicity in 6 hrs post fertilized zebrafish embryo assessed as teratogenic effect by measuring liver morphology and color up to 50 uM up to 120 hrs post fertilization by inverted microscopic method; assay type: tissue-based, Danio rerio; conditions: in vivo
[18] = Toxicity in 6 hrs post fertilized zebrafish embryo assessed as teratogenic effect by measuring growth retardation up to 50 uM up to 120 hrs post fertilization by inverted microscopic method; design: species or system Danio rerio; conditions: in vivo
Ebolavirus [19] = experiment: Antiviral activity against Ebolavirus H. sapiens-wt/1995/Kikwit-9510621 infected in human HeLa cells assessed as inhibition of viral infection at 2 uM treated simultaneously with viral infection and measured after 24 hrs by EboV GP immunostaining based high content imaging analysis; assay type: functional, organism-based
Ebolavirus [20] = experiment: Antiviral activity against Ebolavirus H. sapiens-wt/1995/Kikwit-9510621 infected in human HeLa cells assessed as inhibition of viral infection at 2 uM pretreated for 2 hrs followed by viral infection and measured after 24 hrs by EboV GP immunostaining based high content imaging analysis; assay type: functional, organism-based
HeLa [21] = experiment: Cytotoxicity against human HeLa cells at 50 uM after 2 hrs; assay type: cell-based
HeLa [22] = experiment: Induction of lysosomotropism in human HeLa cells infected with Ebolavirus assessed as clustering of late endosomes/lysosomes in cytoplasm at 2 uM for 1 hr by Lysosensor DND189 staining based assay; assay type: functional, cell-based
Outline: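 HeLa cells treated 1 h (2 μM; bafilomycin A1 0.01 μM as control), then LysoSensor DND 189 for 10 min. Washed and imaged live at 443/505 nm (dye) and 405/450 nm (compound). Fluorescence intensity/area quantified. Mean ± SD of 8 wells, about 3000 cells each, three independent experiments.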

HeLa [23] = experiment: Induction of lysosomotropism in human HeLa cells infected with Ebolavirus assessed as expansion of acid compartments at 2 uM for 2 hrs by acridine orange staining based assay; assay type: functional, cell-based
Outline: (§2)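 HeLa cells were pretreated with compound for 2 h, then given acridine orange for 30 min and washed. Red AO fluorescence in acidic compartments was imaged, and total intensity and average area were scored by high-content imaging. Eight wells per point, about 3000 cells/well, mean ± SD, representative of three independent experiments.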

HeLa [24] = experiment: Induction of lysosomotropism in human HeLa cells infected with Ebolavirus assessed as dense clustering in perinuclear region at 2 uM for 2 hrs by acridine orange staining based assay; assay type: functional, cell-based
Outline: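 HeLa cells pretreated 2 h, then acridine orange for 30 min, washed and imaged. Total intensity and average area of acridine orange fluorescence quantified by high-content imaging. Mean ± SD of 8 wells, about 3000 cells each, three independent experiments.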

[25] = target: Cathepsin B (Homo sapiens) (UniProt P07858); experiment: Inhibition of cathepsin B activity in human HeLa cells at 2 uM after 12 hrs by magic red substrate based fluorescence assay; assay type: cell-based
Outline: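 HeLa cells were exposed to compound for 12 h, then given the Magic Red cathepsin B peptide reporter, washed, and imaged at Ex/Em 590/630. Total intensity and average area of red fluorescence were scored by high-content analysis. Eight wells per point, about 3000 cells/well, mean ± SD, three independent experiments.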

HeLa [26] = experiment: Inhibition of lysosome fusion with autophagosome in human HeLa cells harboring GFP-LC3 assessed as increase in GFP-LC3-2 clustering at 2 uM after 4 hrs; assay type: functional, cell-based
Outline: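 HeLa cells stably expressing GFP-LC3 were treated with compound for 4 h, then imaged. Total GFP clusters per cell were counted. Eight-well replicates, about 500 cells/well, mean ± SD, three independent experiments.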

HeLa [27] = experiment: Inhibition of lysosome fusion with autophagosome in human HeLa cells harboring GFP-LC3 assessed as increase in GFP-LC3-2 clustering up to 50 uM after 6 hrs by Western blot analysis; assay type: functional, cell-based
Outline: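 HeLa cells were exposed to compound for 6 h, then lysed and analysed by Western blot.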

HeLa [28] = experiment: Induction of lysosomotropism in human HeLa cells infected with Ebolavirus assessed as increase in red fluorescence at 2 uM for 2 hrs by acridine orange staining based assay; assay type: functional, cell-based; outline: as §2

Compound | EC90 (Ebolavirus [1]) | EC50 (Ebolavirus [1]) | CC50 at 2 h [2] | CC50 at 2 h [3] | selectivity ratio [4] | KSV (Albumin) | KSV [5] | Activity [6] | LC50 [6] | Activity [7] | Activity [8] | Activity [9] | Activity [10] | Activity [11] | Activity [12] | Activity [13] | Activity [14] | Activity [15] | Activity [16] | Activity [17] | other results
Cl.Cl.Cl.Cl.c1cc(NCCN2CCOCC2)c2ccc3c(ccc4c(NCCN5CCOCC5)ccnc43)c2n1 | < 5 µM | 0.7 µM | > 20 µM | > 20 µM | > 28.5 | 1.13 ×10⁵ /M | 8.12 ×10⁴ /M | Dose-dependent effect | 72.1 µM | Non-Toxic | Non-Toxic | Non-Toxic | Non-Toxic | Non-Toxic | Non-Toxic | Non-Toxic | Non-Toxic | Non-Toxic | Non-Toxic | Non-Toxic | Activity [18]: Non-Toxic; Activity (Ebolavirus [19]): Active; Activity (Ebolavirus [20]): Active; Activity (HeLa [21]): Toxic; Activity (HeLa [22]): Active; Activity (HeLa [23]): Active; Activity (HeLa [24]): Active; inhibition [25]: Active; inhibition (HeLa [26]): Active; inhibition (HeLa [27]): Active; Activity (HeLa [28]): inactive
Cl.Cl.Cl.Cl.c1cc(NCCCCN2CCOCC2)c2ccc3c(ccc4c(NCCN5CCOCC5)ccnc43)c2n1 | 0.85 µM | 0.26 µM | 8 µM | 2.4 µM | 30 | 8.85 ×10⁴ /M | 6.12 ×10⁴ /M | Dose-dependent effect | 18.9 µM | Non-Toxic | Non-Toxic | Non-Toxic | Non-Toxic | Non-Toxic | Non-Toxic | Non-Toxic | Non-Toxic | Non-Toxic | Non-Toxic | Non-Toxic | Activity [18]: Non-Toxic; Activity (Ebolavirus [19]): Active; Activity (Ebolavirus [20]): Active; Activity (HeLa [21]): Toxic; Activity (HeLa [22]): Active; Activity (HeLa [23]): Active; Activity (HeLa [24]): Active; inhibition [25]: Active; inhibition (HeLa [26]): Active; inhibition (HeLa [27]): Active; Activity (HeLa [28]): inactive
